A selection: hits, their analogues and other compounds. The true share with any hit is near 4.5%.
GPR7 antagonist: human neuropeptides B/W receptor 1 antagonism; inhibition, % at 4.4 µM; P48145; actives 1.1% (n = 290,000); GPR7-expressing cells, fluorescence antagonist assay; in the data active = inhibition above about 16%, passing the limit was not always enough;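 note: cells stimulated with the agonist NPW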
Target sequence (P48145 whole entry, looked up): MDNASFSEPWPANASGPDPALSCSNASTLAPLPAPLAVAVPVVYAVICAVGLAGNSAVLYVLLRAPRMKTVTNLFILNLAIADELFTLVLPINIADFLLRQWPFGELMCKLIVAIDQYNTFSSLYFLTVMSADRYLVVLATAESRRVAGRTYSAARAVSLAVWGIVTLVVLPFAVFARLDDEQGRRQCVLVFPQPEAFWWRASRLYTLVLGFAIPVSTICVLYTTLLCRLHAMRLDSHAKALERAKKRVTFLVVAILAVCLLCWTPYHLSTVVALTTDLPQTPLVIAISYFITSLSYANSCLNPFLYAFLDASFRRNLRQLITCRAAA
OX1R antag-1: blocks the human orexin 1 receptor; O43613; OX1R-expressing cells, FRET antagonist read-out; inhibition, % at 6.6 µM; actives 1.8% (n = 330,000); AID 485270; in the data active = inhibition mostly above about 38%, no sharp cut-off; inactive = mostly below about 40%
TAAR1 antag: human TAAR1 antagonism | Q96RJ0 | CHO RD-HGA16 TAAR1, Fluo-8 calcium fluorescence, antagonist | inhibition, % at 3 µM | actives 1.5% (n = 360,000) | AID 624466;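 active = inhibition above a per-plate cutoff, the mean inhibition of test compounds on that plate plus 3 SD, cut at about 49% in these data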
Target sequence (Q96RJ0 whole entry, looked up): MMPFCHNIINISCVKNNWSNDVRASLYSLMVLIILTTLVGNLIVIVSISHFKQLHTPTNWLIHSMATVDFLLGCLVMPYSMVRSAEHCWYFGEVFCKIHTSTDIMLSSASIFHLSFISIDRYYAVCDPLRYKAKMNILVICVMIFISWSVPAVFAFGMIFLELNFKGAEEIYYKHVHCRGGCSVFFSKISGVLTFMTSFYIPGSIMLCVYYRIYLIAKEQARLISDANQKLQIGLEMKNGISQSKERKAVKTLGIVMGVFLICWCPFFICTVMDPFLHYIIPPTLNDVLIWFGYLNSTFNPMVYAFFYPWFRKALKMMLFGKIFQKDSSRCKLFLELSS
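System: RD-HGA16 CHO cells with stable hTAAR1 and Gα16 | Probe or stimulus: EC80 β-phenethylamine stimulus | Dosing: 3 µM, single point | Times: Dye loading 75 min at 37 °C, then 30 min room temperature | Measured by: Fluo-8 calcium-sensitive fluorescence | Read-out basis: % inhibition of agonist calcium response | Replicates: n of 1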
CHO parental Ca: signal in parental CHO cells, OX1R antagonist counter-screen. parental CHO-K1, ATP-induced calcium, Fluo-8 fluorescence. inhibition, % at 5.6 µM. actives 0.63% (n = 330,000);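 active = inhibition above that plate's mean sample inhibition plus 3 SD, cut at about 26% in these data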
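Test system: parental CHO cells; detection: calcium-sensitive Fluo-8 fluorescence; evaluation: percent inhibition of calcium signal; also added: ATP as calcium-mobilizing challenge; repeats: one well per compound; control set: ATP-challenged DMSO wells low, unchallenged DMSO wells high; compound: single nominal dose of 5.6 µM per compound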
OX1R antag-2: human HCRTR1 antagonism; inhibition, % at 5 µM; CHO/OX1R cells, Fluo-8 calcium fluorescence, orexin A; AID 434989; O43613; actives 0.43% (n = 330,000);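 active = inhibition above its plate's threshold, mean inhibition of all tested compounds on the plate plus 3 SD, cut at about 37% in these data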
TAAR1 ag: human TAAR1 agonism; Q96RJ0; CHO RD-HGA16 TAAR1, Fluo-8 calcium fluorescence; vehicle wells 0%, saturating PEA agonist 100%; activation, % at 3 µM; actives 0.99% (n = 360,000); AID 624467;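 active = activation above the mean activation of all test compounds in the run plus 3 SD, cut at about 38% in these data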
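Assay system – CHO-derived RD-HGA16 cells with stable Gα16 and human TAAR1 · Compound dosing – one-point dosing at 3 µM (nominal) · Incubation – 17-24 h seeding, 75 min 37 °C dye, 30 min RT · Measured by – kinetic Fluo-8 calcium fluorescence · Control set – DMSO vehicle as 0%, PEA at EC100 as 100% · Repeats – single well for each compound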
nonsel antag count: counter-screen for TAAR1 antagonists: nonselective antagonists; shares compounds with TAAR1 antag; actives 77% (n = 2,400); AID 651780; counterscreen cell line, calcium fluorescence, antagonist mode; inhibition, % at 3 µM; in the data active = inhibition above about 22%;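 note: CHO-Ga16 host cells stimulated with ATP at an EC80 level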
TAAR1 antag conf: confirmation of human TAAR1 antagonists; shares compounds with TAAR1 antag; TAAR1-expressing cells, fluorescence antagonist read-out; inhibition, % at 3 µM; actives 40% (n = 2,400); AID 651785; in the data active = inhibition above about 49%;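 note: CHO-Ga16 host cells challenged with agonist PEA near its EC80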
Ga16 ag counter: nonselective Ga16 agonist in TAAR1 antagonist counter-screen; shares compounds with TAAR1 antag; Ga16-expressing cells, calcium fluorescence, agonist counterscreen; activation, % at 3 µM; AID 651953; actives 18% (n = 2,400); in the data active = activation above about 12%
TAAR1 ag count: TAAR1 agonism, antagonist counter-screen. shares compounds with TAAR1 antag. AID 651955. actives 2% (n = 2,400). activation, % at 3 µM. hTAAR1 cell line, fluorescence activation, agonist mode; in the data active = activation above about 37%;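 note: CHO cells stably expressing TAAR1 with calcium dye readout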
Large screens that a line does not name were inactive (follow-up assays come after a bar, where shown).

c1ccc(COc2ccc(-c3cc4nc(NCCOc5ccccc5)ccn4n3)cc2)cc1	none (no result: GPR7 antagonist, OX1R antag-1, CHO parental Ca, OX1R antag-2)
O=C(O)c1cccc(-c2ccc(/C=N/NC(=O)c3cccnc3)o2)c1	none
COc1cccc(CN(C)C(=O)[C@@H](Cc2ccccc2)NC(=O)[C@H]2O[C@@H](n3ccc(=O)[nH]c3=O)[C@H](O)[C@@H]2O)c1	none (no result: GPR7 antagonist, OX1R antag-1, CHO parental Ca, OX1R antag-2)
CC(=O)Nc1cccc(-c2cc(NC=O)c3ncc(-c4ccc(C(C)=O)cc4)n3c2)c1	none (no result: GPR7 antagonist, OX1R antag-1, CHO parental Ca, OX1R antag-2)
O=C(Nc1cccc(S(=O)(=O)N2CCCCCC2)c1)c1cc(=O)c2ccccc2o1	TAAR1 antag 78.8 | nonsel antag count 42.3 | TAAR1 antag conf 57.3 | Ga16 ag counter 14.9 | TAAR1 ag count inactive
CN(C)C(=O)COC(=O)c1ccccc1OCC(=O)Nc1ccc(SC(F)F)cc1	TAAR1 antag 64 | nonsel antag count 32 | TAAR1 antag conf 51 | Ga16 ag counter inactive | TAAR1 ag count inactive
CC(C)(Cc1ccc(O)cc1)NC(=O)CC(=O)N/N=C/c1ccc(Cl)cc1	TAAR1 antag 74 | nonsel antag count inactive | TAAR1 antag conf 80 | Ga16 ag counter inactive | TAAR1 ag count 43
CC1=NN(c2nc(N)nc(/C(C#N)=C/c3ccc([N+](=O)[O-])o3)n2)C(C)(C)C1	TAAR1 antag 59 (no result: GPR7 antagonist, OX1R antag-1, CHO parental Ca, OX1R antag-2) | nonsel antag count 57 | TAAR1 antag conf 66 | Ga16 ag counter 23 | TAAR1 ag count inactive
COC(=O)c1ccc(NC(=O)CSc2nnnn2C2CCCCC2)cc1	TAAR1 antag 65 | nonsel antag count inactive | TAAR1 antag conf inactive | Ga16 ag counter inactive | TAAR1 ag count inactive
COC(=O)CSc1nc(N)c(C#N)c(-c2ccc(O)cc2)c1C#N	none
Brc1ccc2nc(-c3ccc(CN4CCC5(CC4)CNc4ccccc45)cc3)c(-c3ccccc3)nc2c1	TAAR1 antag 49 (no result: GPR7 antagonist, OX1R antag-1, CHO parental Ca, OX1R antag-2) | nonsel antag count 26 | TAAR1 antag conf inactive | Ga16 ag counter inactive | TAAR1 ag count inactive
COC(=O)Nc1sc2c(c1C(=O)NCc1ccco1)CCCC2	TAAR1 antag 107 | nonsel antag count inactive | TAAR1 antag conf inactive | Ga16 ag counter inactive | TAAR1 ag count inactive
CCN(CC(=O)NCc1ccc(Cl)cc1)S(=O)(=O)c1ccc(NC(C)=O)cc1	TAAR1 antag 78 | nonsel antag count inactive | TAAR1 antag conf inactive | Ga16 ag counter inactive | TAAR1 ag count inactive
C=CCN1C[C@H](COC(=O)c2cccc(C)c2)Oc2cccc(F)c2S1(=O)=O	TAAR1 antag 49 (no result: GPR7 antagonist, OX1R antag-1, CHO parental Ca, OX1R antag-2) | nonsel antag count 38 | TAAR1 antag conf 50 | Ga16 ag counter inactive | TAAR1 ag count inactive
COc1ccccc1N=c1scc(-c2ccc3c(c2)NC(=O)CO3)n1CC1CCCO1 (stereo not drawn)	none
Cc1nc(N2CCN(Cc3ccc4c(c3)OCO4)CC2)c2oc3ccccc3c2n1	TAAR1 antag 72 (no result: GPR7 antagonist, OX1R antag-1, CHO parental Ca, OX1R antag-2) | nonsel antag count inactive | TAAR1 antag conf inactive | Ga16 ag counter inactive | TAAR1 ag count inactive
CC(C)(C)c1ccc(C(=O)Nc2ccc(NC(=O)c3ccco3)cc2)cc1	TAAR1 antag 58 | nonsel antag count 22 | TAAR1 antag conf inactive | Ga16 ag counter inactive | TAAR1 ag count inactive
COC(=O)c1cc2c(c3c4cc(OC)ccc4n(C(=O)c4ccccc4)c13)C(=O)N(Cc1ccco1)C2	TAAR1 antag 65.4 (no result: GPR7 antagonist, OX1R antag-1, CHO parental Ca, OX1R antag-2) | nonsel antag count 29.4 | TAAR1 antag conf 49.6 | Ga16 ag counter inactive | TAAR1 ag count inactive
CCc1[nH]nc2c1C1(CCN(C(=O)OCc3ccccc3)CC1)C(C#N)=C(N)O2	TAAR1 antag 63 | nonsel antag count 34 | TAAR1 antag conf 57 | Ga16 ag counter 16 | TAAR1 ag count inactive
CC(C)OC(=O)c1nnn(-c2nonc2N)c1CN1CCc2ccccc2C1	none (no result: OX1R antag-1, CHO parental Ca, OX1R antag-2)
COc1ccc(CCNC(=O)CN(c2cc(OC)ccc2OC)S(=O)(=O)c2ccccc2)cc1	TAAR1 antag 50 | nonsel antag count 30 | TAAR1 antag conf inactive | Ga16 ag counter inactive | TAAR1 ag count inactive
Cc1cccc(-c2cc(C(=O)Nc3c(C)n(C)n(-c4ccccc4)c3=O)c3ccccc3n2)c1	TAAR1 antag 70 | nonsel antag count 31 | TAAR1 antag conf inactive | Ga16 ag counter inactive | TAAR1 ag count inactive
COCCN1Cc2cc(C(=O)OC)c3c(c2C1=O)c1cc(F)ccc1n3C(=O)c1ccccc1	TAAR1 antag 74.0 (no result: GPR7 antagonist, OX1R antag-1, CHO parental Ca, OX1R antag-2) | nonsel antag count 32.3 | TAAR1 antag conf 49.3 | Ga16 ag counter inactive | TAAR1 ag count inactive
COc1ccccc1Nc1cc(C(=O)NCc2cccnc2)c2ccccc2n1	none
COc1ccc(OC)c2[nH]c(C(=O)N/N=C/c3ccccc3O)cc12	none
C/C(=N\O)C(C)(C)Nc1ccc(Br)cc1	none
CC(OC(=O)CCCN=C1NS(=O)(=O)c2ccccc21)C(=O)NC1CCCCC1C (stereo not drawn)	none
COc1ccc(NC(=O)c2cc(-c3cccs3)on2)cc1	none
O=C(Nc1c(F)cccc1F)c1cnc(N2CCN(c3ccccn3)CC2)c2ccccc12	TAAR1 antag 63.3 | nonsel antag count 34.6 | TAAR1 antag conf 59.6 | Ga16 ag counter inactive | TAAR1 ag count inactive
Cc1cccc(-c2cc(C(=O)Nc3cccnc3)c3ccccc3n2)c1	TAAR1 antag 58 | nonsel antag count inactive | TAAR1 antag conf inactive | Ga16 ag counter inactive | TAAR1 ag count inactive
COCCNC(=O)c1cc(-c2ccc(-c3ccccc3)cc2)nc2ccccc12	TAAR1 antag 55 | nonsel antag count 25 | TAAR1 antag conf inactive | Ga16 ag counter inactive | TAAR1 ag count inactive
CCc1ccc(Nc2n[n+](-c3ccccc3)c(-c3cc(OC)c(OC)cc3Br)s2)cc1	none
O=C(NC(c1ccc2c(c1)OCO2)c1ccccn1)C1CCN(CCOc2ccccc2)CC1 (stereo not drawn)	none (no result: GPR7 antagonist, OX1R antag-1, CHO parental Ca, OX1R antag-2)
CN1/C(=C/C=C(C#N)C#N)C(C)(C)c2ccccc21	none
C[C@@]12C(=O)N(Cc3ccc(-c4ccccc4)cc3)CC(=O)N1[C@H](/C=C/c1ccccc1)[C@@H]1C(=O)N(c3ccccc3)C(=O)[C@@H]12	TAAR1 antag 54 | nonsel antag count 30 | TAAR1 antag conf inactive | Ga16 ag counter inactive | TAAR1 ag count inactive
COc1cccc(CNCC(O)COc2ccc(C(=O)c3ccccc3)cc2)c1 (stereo not drawn)	none
O=c1[nH]c(=S)[nH]c2c1C(c1cccc(C(F)(F)F)c1)OC(CCc1ccccc1)C2 (stereo not drawn)	none (no result: GPR7 antagonist, OX1R antag-1, CHO parental Ca, OX1R antag-2)

Bioassay records as filed in PubChem BioAssay.
